From ChEMBL document CHEMBL1129571 (J Med Chem, 1996) come the findings set out here.

Assay [1] concerns the target Aldo-keto reductase family 1 member B1 (Rattus norvegicus) (UniProt P07943). Briefly: In vitro inhibitory activity against partially purified rat lens Aldose reductase at a dose of 5e-7M. In short, it runs like this: (§1)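 Rat lens AR partially purified from male Wister rat lenses: homogenized in 10 mM phosphate pH 7.0 with 5 mM 2-mercaptoethanol and 1 mM EDTA, then 30–80% ammonium sulfate cut, dialyzed. NADPH decrease followed at 340 nm.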

For assay [2], the target named is Aldo-keto reductase family 1 member B1 (Rattus norvegicus, UniProt P07943). Briefly: In vitro inhibitory activity against rat lens Aldose reductase. Put shortly:
as §1

The target of assay [3] is Aldo-keto reductase family 1 member A1 (Rattus norvegicus, UniProt P51635). The experiment in a line: In vitro inhibitory activity against rat kidney Aldehyde reductase.
Chain of Aldo-keto reductase family 1 member A1 (P51635 whole entry, looked up): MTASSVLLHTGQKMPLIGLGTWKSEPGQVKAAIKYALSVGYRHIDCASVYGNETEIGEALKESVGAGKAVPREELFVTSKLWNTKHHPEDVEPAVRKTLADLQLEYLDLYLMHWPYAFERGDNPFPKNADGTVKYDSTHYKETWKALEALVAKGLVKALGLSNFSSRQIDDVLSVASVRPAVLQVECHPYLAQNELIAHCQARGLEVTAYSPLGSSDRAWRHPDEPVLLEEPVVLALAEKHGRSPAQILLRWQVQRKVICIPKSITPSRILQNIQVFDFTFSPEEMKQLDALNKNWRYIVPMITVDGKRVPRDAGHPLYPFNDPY
A short description of assay [4]: Ratio of AR IC50 and ALR IC50 of rat lens and kidney enzyme. The format is tissue-based. The note with it: Lens of camera-type eye.

Molecules are shown by their SMILES.

The inhibition is how much of the control response was suppressed. Low values mean a response near the control, high ones a response far below the control. On to `COc1ccccc1CN1C(=O)C(=O)N(CC(=O)O)C1=O`, for which, in assay [1], the inhibition came to 16%. As for `CCOC(=O)CN1C(=O)C(=O)N(Cc2cccc([N+](=O)[O-])c2)C1=O`, the inhibition in assay [1] is 31%.

As for `O=C(O)CN1C(=O)C(=O)N(Cc2ccccc2)C1=O`, the inhibition in assay [1] is 17%. The same measure, in the same setting: next, `Cc1ccccc1CN1C(=O)C(=O)N(CC(=O)O)C1=O`: 41%; `O=C(O)CN1C(=O)C(=O)N(CCc2cccc([N+](=O)[O-])c2)C1=O`: 36%; `O=C(O)CN1C(=O)C(=O)N(Cc2cccc([N+](=O)[O-])c2)C1=O`: 75%. Same read-out and setting: next, `O=C(O)CN1C(=O)C(=O)N(CCc2ccccc2Cl)C1=O`: 37%. Same read-out and setting: next, `O=C(O)CN1C(=O)C(=O)N(Cc2ccccc2Cl)C1=O`: 32%; `O=C(O)CN1C(=O)C(=O)N(CCCCc2ccccc2)C1=O`: 25%. For `O=C(O)CN1C(=O)C(=O)N(CCCc2ccccc2)C1=O`, in assay [1], the inhibition is 16%. On the same count and under the same terms, under `COc1ccc(CN2C(=O)C(=O)N(CC(=O)O)C2=O)cc1OC` stands 29%; under `O=C(O)CN1C(=O)C(=O)N(CCc2ccccc2)C1=O`, 30%. Same read-out and setting: next, `O=C(O)CN1C(=O)C(=O)N(CCc2ccc(Cl)c(Cl)c2)C1=O`: 57%. By IC50 is commonly meant the concentration that inhibits the measured activity by half. Low values mean greater potency, high ones weaker potency. On to `O=C(O)CN1C(=O)C(=O)N(Cc2ccc(Cl)cc2Cl)C1=O`, for which the results for the half-inhibitory concentration (IC50) in assay [2] and in assay [3] were 100 nM and 46000 nM, respectively. The compound further registered an inhibition in assay [1] of 68%. In assay [4], the Ratio stood at 460.

Take `O=C(O)CN1C(=O)C(=O)N(Cc2ccc(Cl)cc2)C1=O`: in assay [1], the inhibition turned out to be 56%. In the case of `O=C(O)CN1C(=O)C(=O)N(Cc2ccc(F)cc2)C1=O`, the inhibition in assay [1] was 9%. The same measure, in the same setting: next, `O=C(O)CN1C(=O)C(=O)N(CCc2ccc(Br)cc2)C1=O`: 47%; `O=C(O)CN1C(=O)C(=O)N(Cc2ccc([N+](=O)[O-])cc2)C1=O`: 26%; `Cc1ccc(CCN2C(=O)C(=O)N(CC(=O)O)C2=O)cc1`: 42%. In the case of `COc1ccc(CCN2C(=O)C(=O)N(CC(=O)O)C2=O)cc1OC`, the inhibition in assay [1] came to 42%. On the same count and under the same terms, next, `Cc1ccc(CN2C(=O)C(=O)N(CC(=O)O)C2=O)cc1`: 30%; `O=C(O)CN1C(=O)C(=O)N(Cc2ccc(Br)cc2)C1=O`: 65%. As for `O=C(O)CN1C(=O)C(=O)N(Cc2ccc(Cl)c(Cl)c2)C1=O`, the values for the IC50 in assay [2] and in assay [3] were 50 nM and greater than 100000 nM, respectively. In assay [1], this compound gave an inhibition of 77%. Besides, in assay [4], the Ratio is greater than 2000. For the compound `COc1cccc(CN2C(=O)C(=O)N(CC(=O)O)C2=O)c1`, the inhibition in assay [1] came out at 44%.

For `O=C(O)CN1C(=O)C(=O)N(Cc2cccc(Cl)c2)C1=O`, the inhibition in assay [1] turned out to be 31%. Still for that read-out and setting: under `O=C(O)CN1C(=O)C(=O)N(Cc2ccccc2[N+](=O)[O-])C1=O` stands 66%.
